pIC50, pKi: −log10 of the molar value. ≈ marks a conversion by molar mass, not a printed value.
Experiments:
[1] = Oral bioavailability in dog at 1 mg/kg administered using 0.1%tween-1%CMC as vehicle; format: ADME, organism-based, Canis lupus familiaris; details: in vivo
[2] = Oral bioavailability in Sprague-Dawley rat at 1 mg/kg administered using 0.1%tween-1%CMC as vehicle; format: ADME, organism-based; details: in vivo
[3] = Half life in Sprague-Dawley rat at 1 mg/kg, iv; format: ADME, organism-based; set-up: dose 1 mg/kg, route intravenous; details: in vivo
[4] = Clearance in Sprague-Dawley rat at 1 mg/kg, iv; format: ADME, organism-based; set-up: dose 1 mg/kg, route intravenous; details: in vivo
[5] = Volume of distribution at steady state in Sprague-Dawley rat at 1 mg/kg, iv; format: ADME, organism-based; set-up: dose 1 mg/kg, route intravenous; details: in vivo, read-out: Vdss
Method in brief: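 Male Sprague-Dawley rats given a single iv dose, nominal 1 mg/kg, […] in DMA:PEG400:H2O (2:2:1).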

[6] = Oral bioavailability in Sprague-Dawley rat at 1 mg/kg administered using cyclodextrin-meglumine as vehicle; format: ADME, organism-based; details: in vivo
[7] = Solubility of the compound at pH 7.4; format: physicochemical; details: buffer
Histamine H1 receptor = Histamine H1 receptor (Homo sapiens, UniProt P35367); experiment: Displacement of [3H]pyrilamine from human H1 receptor expressed in CHOK1 cells; format: cell-based, CHO-K1
[8] = target: T1, C-C chemokine receptor type 3 (Homo sapiens, UniProt P51677); experiment: Binding affinity to human CCR3 receptor expressed in CHOK1 cells by radioligand displacement assay; format: cell-based, CHO-K1
T1 sequence (P51677 whole entry): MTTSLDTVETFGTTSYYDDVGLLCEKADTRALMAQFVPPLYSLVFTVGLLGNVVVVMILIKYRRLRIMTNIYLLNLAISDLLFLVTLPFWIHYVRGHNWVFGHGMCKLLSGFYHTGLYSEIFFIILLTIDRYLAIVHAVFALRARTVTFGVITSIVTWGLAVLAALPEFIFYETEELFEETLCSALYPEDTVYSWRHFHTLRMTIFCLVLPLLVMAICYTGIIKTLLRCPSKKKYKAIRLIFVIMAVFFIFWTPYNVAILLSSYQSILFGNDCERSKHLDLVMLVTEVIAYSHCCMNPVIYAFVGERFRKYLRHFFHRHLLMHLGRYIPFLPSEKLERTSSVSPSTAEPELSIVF

[9] = target: T2, Voltage-gated inwardly rectifying potassium channel KCNH2 (Homo sapiens, UniProt Q12809); experiment: Inhibition of human ERG expressed in CHO cells by IonworksHT assay; format: cell-based
[10] = target: T2, Voltage-gated inwardly rectifying potassium channel KCNH2
[11] = Oral bioavailability in rat; format: ADME, organism-based; details: in vivo
hERG (KCNH2) = hERG (KCNH2) (Homo sapiens, UniProt Q12809); experiment: Inhibition of human ERG expressed in HEK293 cells at 10 uM by electrophysiological ion flux assay; format: cell-based; details: HEK293 cells expressing human ERG
Sequence of hERG (KCNH2) (Q12809 whole entry): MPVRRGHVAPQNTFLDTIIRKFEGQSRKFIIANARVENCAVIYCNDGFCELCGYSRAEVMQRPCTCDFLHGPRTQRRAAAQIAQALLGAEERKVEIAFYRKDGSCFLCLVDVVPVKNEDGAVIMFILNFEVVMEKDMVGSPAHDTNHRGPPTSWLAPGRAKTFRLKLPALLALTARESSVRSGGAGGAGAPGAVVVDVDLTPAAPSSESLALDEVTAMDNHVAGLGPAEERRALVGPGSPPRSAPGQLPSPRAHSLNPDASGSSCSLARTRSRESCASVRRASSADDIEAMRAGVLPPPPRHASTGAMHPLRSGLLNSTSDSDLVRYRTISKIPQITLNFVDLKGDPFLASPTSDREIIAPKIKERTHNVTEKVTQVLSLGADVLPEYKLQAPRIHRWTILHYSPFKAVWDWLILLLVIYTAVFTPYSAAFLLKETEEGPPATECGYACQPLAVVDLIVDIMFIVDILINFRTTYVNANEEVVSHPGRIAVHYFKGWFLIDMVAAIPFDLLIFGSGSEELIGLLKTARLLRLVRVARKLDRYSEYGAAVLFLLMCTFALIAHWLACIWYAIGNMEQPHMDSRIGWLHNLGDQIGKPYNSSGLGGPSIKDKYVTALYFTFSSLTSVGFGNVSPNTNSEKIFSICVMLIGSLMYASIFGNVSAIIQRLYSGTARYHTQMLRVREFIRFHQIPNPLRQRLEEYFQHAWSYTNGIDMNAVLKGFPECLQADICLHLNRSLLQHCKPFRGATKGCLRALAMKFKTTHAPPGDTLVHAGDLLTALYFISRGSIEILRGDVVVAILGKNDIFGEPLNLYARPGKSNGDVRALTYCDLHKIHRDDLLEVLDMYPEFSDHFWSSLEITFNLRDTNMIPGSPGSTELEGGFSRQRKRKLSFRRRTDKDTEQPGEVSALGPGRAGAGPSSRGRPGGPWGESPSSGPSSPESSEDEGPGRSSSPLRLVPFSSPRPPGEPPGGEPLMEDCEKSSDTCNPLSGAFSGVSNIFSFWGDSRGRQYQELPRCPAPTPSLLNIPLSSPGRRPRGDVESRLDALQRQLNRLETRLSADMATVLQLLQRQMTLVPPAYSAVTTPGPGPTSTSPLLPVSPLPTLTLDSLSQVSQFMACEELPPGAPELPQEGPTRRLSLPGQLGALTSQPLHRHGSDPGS

Sequence of Histamine H1 receptor (P35367 whole entry): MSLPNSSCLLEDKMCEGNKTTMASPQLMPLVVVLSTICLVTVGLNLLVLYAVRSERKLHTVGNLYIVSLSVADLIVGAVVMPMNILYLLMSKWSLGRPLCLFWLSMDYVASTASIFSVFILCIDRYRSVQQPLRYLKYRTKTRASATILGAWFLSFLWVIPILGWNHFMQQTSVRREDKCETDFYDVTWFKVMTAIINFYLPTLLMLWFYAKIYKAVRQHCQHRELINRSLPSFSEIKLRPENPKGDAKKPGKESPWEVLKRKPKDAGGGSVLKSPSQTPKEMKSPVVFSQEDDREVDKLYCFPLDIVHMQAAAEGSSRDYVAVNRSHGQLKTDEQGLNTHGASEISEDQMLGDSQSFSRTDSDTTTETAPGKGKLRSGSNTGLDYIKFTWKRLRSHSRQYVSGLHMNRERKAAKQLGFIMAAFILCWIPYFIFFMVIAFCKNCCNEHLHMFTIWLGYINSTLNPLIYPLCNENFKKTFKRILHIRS
T2 sequence (Q12809 whole entry): as the sequence (Q12809 whole entry) above

SMILES | pKi (Histamine H1 receptor) | pKi [8] | further results
Cc1ccc(S(=O)(=O)NC(=O)N2CCC(N3CCC(Oc4ccc(Cl)c(Cl)c4)CC3)CC2)cc1 | – | – | bioavailability [1]: 19%; bioavailability [2]: 18%; half-life [3]: 2.7 h; clearance [4]: 20 mL/min/kg; Vd [5]: 2.7 L/kg; bioavailability [6]: 44%
Cc1ccc(S(=O)(=O)[N-]C(=O)N2CCC(N3CCC(Oc4ccc(Cl)c(Cl)c4)CC3)CC2)cc1.[Na+] | – | – | bioavailability [1]: 97%; bioavailability [2]: 15%; solubility [7]: 0.26 µM
Cc1ccc(S(=O)(=O)N(C)C(=O)N2CCC(N3CCC(Oc4ccc(Cl)c(Cl)c4)CC3)CC2)cc1 | 8.60 | 7.00 | pIC50 [9]: 6.50
Cc1c(Cl)ccc(OC2CCN(C3CCN(C(=O)NS(=O)(=O)c4ccc(N(C)C)cc4)CC3)CC2)c1Cl | – | 8.50 | bioavailability [2]: 82%; Vd [5]: 2.3 L/kg; pIC50 [9]: < 4.70
O=C(NS(=O)(=O)N1CCC(N2CCC(Oc3ccc(Cl)c(Cl)c3)CC2)CC1)c1ccccc1 | 7.00 | 7.10 | bioavailability [2]: 100%; Vd [5]: 0.5 L/kg
Cc1c(Cl)ccc(OC2CCN(C3CCN(S(=O)(=O)NC(=O)c4ccccc4)CC3)CC2)c1Cl | 7.60 | 7.90 | pIC50 [10]: 5.40; bioavailability [2]: 18%; half-life [3]: 1.6 h; clearance [4]: 17 mL/min/kg; Vd [5]: 0.9 L/kg
COc1ccc(C(=O)NCCN2CCN(Cc3ccc(Cl)c(Cl)c3)CC2)cc1Cl | – | 5.30 | –
COc1cccc(C(=O)NCCN2CCC(Oc3ccc(Cl)c(Cl)c3)CC2)c1 | – | 7.00 | half-life [3]: 1.8 h
CS(=O)(=O)c1cccc(C(=O)N2CCC(N3CCC(Oc4ccc(Cl)c(Cl)c4)CC3)CC2)c1 | 8.10 | 7.30 | half-life [3]: 6.9 h; solubility [7]: 0.017 µM (≈ 8.7 ng/mL); bioavailability [11]: 50%
O=C(c1c[nH]c(=O)c2ccccc12)N1CCC(N2CCC(Oc3ccc(Cl)c(Cl)c3)CC2)CC1 | 7.60 | 8.00 | half-life [3]: 4.2 h; bioavailability [11]: 50%
Cc1c(Cl)ccc(OC2CCN(C3CCN(C(=O)c4cccc(S(C)(=O)=O)c4)CC3)CC2)c1Cl | 7.60 | 8.30 | –
O=C(O)COc1cccc(C(=O)N2CCC(N3CCC(Oc4ccc(Cl)c(Cl)c4)CC3)CC2)c1 | 7.00 | 6.60 | inhibition at 10 µM (hERG (KCNH2)): 15%
O=C(O)c1ccccc1C(=O)N1CCC(N2CCC(Oc3ccc(Cl)c(Cl)c3)CC2)CC1 | 7.60 | 6.60 | –
O=C(O)c1cccc(C(=O)N2CCC(N3CCC(Oc4ccc(Cl)c(Cl)c4)CC3)CC2)c1 | 6.90 | 6.70 | pIC50 [10]: < 5.00
O=C(c1ccc(-c2nc(=O)o[nH]2)cc1)N1CCC(N2CCC(Oc3ccc(Cl)c(Cl)c3)CC2)CC1 | 7.80 | 6.50 | –
O=C(c1ccc(-c2nn[nH]n2)cc1)N1CCC(N2CCC(Oc3ccc(Cl)c(Cl)c3)CC2)CC1 | 7.50 | 6.70 | –
O=C(O)CCCS(=O)(=O)c1cccc(C(=O)N2CCC(N3CCC(Oc4ccc(Cl)c(Cl)c4)CC3)CC2)c1 | 7.10 | 7.10 | –
O=C(O)CCNc1ccccc1C(=O)N1CCC(N2CCC(Oc3ccc(Cl)c(Cl)c3)CC2)CC1 | 7.80 | 6.30 | –
O=C(O)CCCCn1nnc(-c2ccc(C(=O)N3CCC(N4CCC(Oc5ccc(Cl)c(Cl)c5)CC4)CC3)cc2)n1 | 7.40 | 6.40 | –
Cc1ccc(C(=O)N2CCC(N3CC[C@H](Oc4ccc(Cl)c(C)c4Cl)C[C@@H]3C(=O)O)CC2)cc1 | < 5.20 | 6.20 | –
Cc1ccc(C(=O)N2CCC(N3CC[C@@H](Oc4ccc(Cl)c(C)c4Cl)C[C@H]3C(=O)O)CC2)cc1 | < 5.30 | 5.60 | –

SMILES | pKi (Histamine H1 receptor) | pKi [8] | further results
CS(=O)(=O)c1cccc(C(=O)N2CC[C@@H](N3CCC(Oc4ccc(Cl)c(Cl)c4)CC3)[C@H](C(=O)O)C2)c1 | 6.70 | 6.40 | –
O=C(NS(=O)(=O)c1ccccc1)N1CCC(N2CCC(Oc3ccc(Cl)c(Cl)c3)CC2)CC1 | 7.50 | 7.80 | pIC50 [10]: 5.00
O=C(NS(=O)(=O)c1ccc(F)cc1)N1CCC(N2CCC(Oc3ccc(Cl)c(Cl)c3)CC2)CC1 | 7.30 | 7.50 | –
O=C(NS(=O)(=O)c1ccc(Cl)cc1)N1CCC(N2CCC(Oc3ccc(Cl)c(Cl)c3)CC2)CC1 | 7.70 | 8.10 | –
COc1ccc(S(=O)(=O)NC(=O)N2CCC(N3CCC(Oc4ccc(Cl)c(Cl)c4)CC3)CC2)cc1 | 7.70 | 7.40 | bioavailability [2]: 4%
CN(C)c1ccc(S(=O)(=O)NC(=O)N2CCC(N3CCC(Oc4ccc(Cl)c(Cl)c4)CC3)CC2)cc1 | 7.70 | 7.30 | –
Cc1ccccc1S(=O)(=O)NC(=O)N1CCC(N2CCC(Oc3ccc(Cl)c(Cl)c3)CC2)CC1 | 7.30 | 7.70 | pIC50 [10]: < 5.00; bioavailability [2]: 8%; Vd [5]: 2.7 L/kg
O=C(NS(=O)(=O)c1ccccc1Cl)N1CCC(N2CCC(Oc3ccc(Cl)c(Cl)c3)CC2)CC1 | 7.30 | 8.30 | –
COc1ccccc1S(=O)(=O)NC(=O)N1CCC(N2CCC(Oc3ccc(Cl)c(Cl)c3)CC2)CC1 | 7.70 | 7.60 | –
CN(C)c1ccccc1S(=O)(=O)NC(=O)N1CCC(N2CCC(Oc3ccc(Cl)c(Cl)c3)CC2)CC1 | 7.60 | 7.50 | –
Cc1cccc(S(=O)(=O)NC(=O)N2CCC(N3CCC(Oc4ccc(Cl)c(Cl)c4)CC3)CC2)c1 | 7.50 | 6.90 | –
O=C(NS(=O)(=O)c1cccc(Cl)c1)N1CCC(N2CCC(Oc3ccc(Cl)c(Cl)c3)CC2)CC1 | 8.10 | 8.20 | –
N#Cc1cccc(S(=O)(=O)NC(=O)N2CCC(N3CCC(Oc4ccc(Cl)c(Cl)c4)CC3)CC2)c1 | 7.70 | 7.00 | –
O=C(NS(=O)(=O)c1cccc(C(F)(F)F)c1)N1CCC(N2CCC(Oc3ccc(Cl)c(Cl)c3)CC2)CC1 | 7.40 | 7.50 | –
Cc1ccc(S(=O)(=O)NC(=O)N2CCC(N3CCC(Oc4ccc(Cl)cc4Cl)CC3)CC2)cc1 | 7.80 | 7.60 | –
Cc1ccc(S(=O)(=O)NC(=O)N2CCC(N3CCC(Oc4ccc(Cl)c(C)c4Cl)CC3)CC2)cc1 | 7.70 | 9.20 | –
Cc1ccc(S(=O)(=O)NC(=O)N2CCC(N3CCC(Oc4ccc(Cl)cc4C)CC3)CC2)cc1 | 7.60 | 8.10 | pIC50 [10]: < 5.00; bioavailability [2]: 6%; half-life [3]: 0.9 h; clearance [4]: 27 mL/min/kg; Vd [5]: 1.4 L/kg
Cc1ccc(S(=O)(=O)NC(=O)N2CCC(N3CCC(Oc4ccc(Cl)cc4)CC3)CC2)cc1 | 6.90 | 6.90 | –
Cc1ccc(S(=O)(=O)NC(=O)N2CCC(N3CCC(Oc4ccc(F)c(F)c4)CC3)CC2)cc1 | 6.00 | 6.20 | –
O=C(NS(=O)(=O)Cc1ccccc1)N1CCC(N2CCC(Oc3ccc(Cl)c(Cl)c3)CC2)CC1 | 7.30 | 6.80 | –

Source: ChEMBL document CHEMBL2169805, “The discovery of CCR3/H1 dual antagonists with reduced hERG risk” (Bioorg Med Chem Lett, 2012)
